# According to ChEMBL document CHEMBL4257564, “Rational Design, Synthesis, and Pharmacological Characterization of Novel Ghrelin Receptor Inverse Agonists as Potential Treatment against Obesity-Related Metabolic Diseases” (J Med Chem, 2018):
# What was measured:
# [1] = Protein binding in dog plasma at 1 uM after 6 hrs by equilibrium dialysis; format: ADME, cell-free, Canis lupus familiaris; conditions: read-out: PPB
# Outline: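 Compound spiked at 1.0 µM final (0.5% DMSO) into plasma. Equilibrium dialysis against DPBS pH 7.4 across a 12–14 kD membrane for 6 h at 37 °C, in triplicate. Buffer-only controls used for nonspecific binding. Unbound fraction = acceptor/donor concentration by LC-MS/MS; reported as % bound.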
# [2] = Plasma clearance in rat at 3 mg/kg, iv after 24 hrs by LC-MS/MS analysis; format: ADME, organism-based
# Outline: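 Rats given 3 mg/kg i.v. via tail vein, in 2% DMSO/50% of 40% HP-β-CD. EDTA plasma sampled at 0.08–24 h and analysed by LC-MS/MS, calibration range 5-5000 ng/mL.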
# [3] = Clearance in dog liver microsomes at 0.625 uM preincubated for 5 mins followed by NADPH addition and measured after 60 mins by LC-MS/MS analysis; format: ADME, Canis lupus familiaris, microsome; conditions: read-out: CLH
# Outline: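 Liver microsomes (0.625 mg/mL protein) in 50 mM potassium phosphate pH 7.4 with 0.625 µM test item, prewarmed 5 min at 37 °C. Reaction started with NADPH (5 mM solution). Samples taken at 0, 5, 15, 30 and 60 min into cold MeCN with internal standard, analysed by LC-MS/MS. Intrinsic clearance derived by the half-life approach.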
# [4] = target: Growth hormone secretagogue receptor type 1 (Homo sapiens, UniProt Q92847); experiment: Inverse agonist at recombinant human GHSR1a expressed in HEK293 cells assessed as decrease in IP1 accumulation after 1 hr by IP1-d2-based HTRF assay; format: functional, cell-based; conditions: read-out: EC50
# Outline: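 HEK293 cells stably expressing human GHSR1a were seeded on Matrigel in complete DMEM for 18–22 h at 37 °C, 5% CO2. Compound in stimulation buffer was applied for 1 h at 37 °C. IP1-d2 and Tb-cryptate were then added for 1 h at room temperature, with HTRF read at 620/665 nm. Mean of at least two independent runs in triplicate.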
# Mus musculus [5] = experiment: Anti-obesity activity in C57BL/6J mouse assessed as inhibition of anamorelin-induced increase in food intake by measuring cumulative food intake at 30 mg/kg, po pretreated for 10 mins followed by anamorelin addition and measured after 4 hrs post dose (reference value: 2.09 +/- 0.08 g)
# Mus musculus [6] = experiment: Anti-obesity activity in C57BL/6J mouse assessed as inhibition of anamorelin-induced increase in food intake by measuring cumulative food intake at 30 mg/kg, po pretreated for 10 mins followed by anamorelin addition and measured after 8 hrs post dose (reference value: 2.97 +/- 0.09 g)
# Mus musculus [7] = experiment: Anti-obesity activity in C57BL/6J mouse assessed as inhibition of anamorelin-induced increase in food intake by measuring cumulative food intake at 10 mg/kg, ip pretreated for 10 mins followed by anamorelin addition and measured after 4 hrs post dose (reference value: 2.09 +/- 0.08 g); format: functional
# Outline: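 Male C57BL/6J mice (18–22 g at arrival), fed ad libitum. Dosed 10 mg/kg i.p. at t = 0 in 10% DMAC/6% Solutol HS 15/84% PBS, then anamorelin 30 mg/kg p.o. (0.5% CMC) at 10 min. Cumulative food intake recorded at 1, 2, 4, 8 and 24 h; n=6 per group; mean ± SEM; ANOVA with Dunnett test versus vehicle+anamorelin.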
# Mus musculus [8] = experiment: Anti-obesity activity in C57BL/6J mouse assessed as inhibition of anamorelin-induced increase in food intake by measuring cumulative food intake at 30 mg/kg, po pretreated for 10 mins followed by anamorelin addition and measured after 1 hr post dose (reference value: 0.63 +/- 0.04 g)
# Growth hormone secretagogue receptor type 1, sequence (Q92847 whole entry): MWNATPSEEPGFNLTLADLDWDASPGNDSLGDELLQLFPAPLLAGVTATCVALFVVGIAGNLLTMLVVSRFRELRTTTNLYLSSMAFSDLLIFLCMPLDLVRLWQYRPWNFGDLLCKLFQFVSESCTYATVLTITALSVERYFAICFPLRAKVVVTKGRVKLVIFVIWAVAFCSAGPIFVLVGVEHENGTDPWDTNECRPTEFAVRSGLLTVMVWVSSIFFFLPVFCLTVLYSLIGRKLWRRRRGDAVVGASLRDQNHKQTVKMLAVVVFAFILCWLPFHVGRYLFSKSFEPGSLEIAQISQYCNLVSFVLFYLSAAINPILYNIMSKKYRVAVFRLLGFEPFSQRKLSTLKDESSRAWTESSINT
compound,measurement,setting,value
Cc1cc(-c2ccc3c(c2)CC[C@H]3N2CCC(N(C)C(=O)N[C@@H](C)c3ccc(C#CC4CC4)c(Cl)c3Cl)CC2)ncn1,"fraction unbound at 6 h, 1 µM",[1],0.0001
same,clearance,[2],15.2 mL/min/kg
same,microsomal CLint at 0.625 µM,[3],52.2 µL/min/mg
same,EC50,[4],29.4 nM
same,Activity,Mus musculus [5],1.45 g
same,Activity,Mus musculus [6],1.8 g
same,Activity,Mus musculus [7],1.66 g
same,Activity,Mus musculus [8],0.22 g
